Source: ChEMBL document CHEMBL2157965, “Structure-based design of potent Bcl-2/Bcl-xL inhibitors with strong in vivo antitumor activity” (J Med Chem, 2012)
Calls of active or inactive are those of the source. The rule behind the calls is not given here. Peptide text beside a SMILES is read from it.

What was measured:
Bcl-2-like protein 1 = Bcl-2-like protein 1 (Homo sapiens, UniProt Q07817); test: Inhibition of human N-terminal His8-tagged Bcl-XL expressed in Escherichia coli BL21(DE3) assessed as inhibition of Fluorescein-labeled BAK binding after 1 to 2 hrs by fluorescence polarization assay
Sequence of Bcl-2-like protein 1 (Q07817 whole entry): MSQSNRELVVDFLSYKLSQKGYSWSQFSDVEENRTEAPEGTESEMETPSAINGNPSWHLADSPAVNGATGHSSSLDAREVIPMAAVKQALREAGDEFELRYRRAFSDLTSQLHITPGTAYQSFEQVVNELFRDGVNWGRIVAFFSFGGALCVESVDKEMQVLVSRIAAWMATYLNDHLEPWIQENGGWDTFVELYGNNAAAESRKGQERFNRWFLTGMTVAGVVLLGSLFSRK

[1] = target: Induced myeloid leukemia cell differentiation protein Mcl-1 (Homo sapiens, UniProt Q07820); test: Inhibition of human N-terminal His8-tagged Mcl1 expressed in Escherichia coli BL21(DE3) assessed as inhibition of Fluorescein-labeled BID binding after 1 to 2 hrs by fluorescence polarization assay
Sequence of Induced myeloid leukemia cell differentiation protein Mcl-1 (Q07820 whole entry, canonical isoform): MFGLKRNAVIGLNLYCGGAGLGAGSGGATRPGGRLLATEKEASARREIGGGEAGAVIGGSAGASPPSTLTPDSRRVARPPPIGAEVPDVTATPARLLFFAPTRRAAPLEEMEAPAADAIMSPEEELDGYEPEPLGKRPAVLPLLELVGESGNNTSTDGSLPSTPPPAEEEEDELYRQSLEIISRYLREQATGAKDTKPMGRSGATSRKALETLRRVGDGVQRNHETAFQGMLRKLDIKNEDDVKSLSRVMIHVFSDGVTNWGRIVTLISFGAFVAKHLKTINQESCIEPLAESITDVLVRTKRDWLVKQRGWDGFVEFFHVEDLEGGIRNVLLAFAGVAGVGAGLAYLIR

[2] = Inhibition of human N-terminal His6-tagged Bcl2 isoform 2 expressed in Escherichia coli BL21(DE3) assessed as inhibition of Fluorescein-labeled BIM binding after 1 to 2 hrs by fluorescence polarization assay
[3] = Antiproliferative activity against human NCI-H146 cells after 4 days by WST8 assay; format: functional, cell-based; settings: NCI-H146, 96 h
Procedure, shortened: (§1)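 Growth inhibition was measured as described previously. IC50 values come from growth curves.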

NCI-H1417 = test: Antiproliferative activity against human NCI-H1417 cells after 4 days by WST8 assay; format: functional, cell-based; settings: NCI-H1417, 96 h; procedure, shortened: as §1
NCI-H1963 = test: Antiproliferative activity against human NCI-H1963 cells after 4 days by WST8 assay; format: functional, cell-based; settings: NCI-H1963, 96 h; procedure, shortened: as §1
NCI-H146 [4] = test: Induction of cell death in human NCI-H146 cells after 24 hrs by trypan blue assay; format: functional, cell-based
Procedure, shortened: (§2)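 H146 cells were treated for 24 h across a range of concentrations. Cell death was scored by trypan blue assay.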

NCI-H146 [5] = test: Induction of apoptosis in human NCI-H146 cells assessed as caspase3 activation after 24 hrs by Western blot analysis; format: functional, cell-based
Procedure, shortened: (§3)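 H146 cells were treated for 24 h at a range of concentrations. Lysates were probed by Western blot with rabbit antibodies to PARP and caspase-3, detecting the cleaved forms. GAPDH served as loading control.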

NCI-H146 [6] = test: Induction of apoptosis in human NCI-H146 cells assessed as PARP cleavage after 24 hrs by Western blot analysis; format: functional, cell-based; procedure, shortened: as §3
NCI-H146 [7] = test: Induction of apoptosis in human NCI-H146 cells assessed as PARP cleavage at 30 nM after 2 hrs by Western blot analysis; format: functional, cell-based
Mus musculus [8] = test: Toxicity in SCID mouse assessed as weight loss at 25 mg/kg, iv administered 5 days a week for 2 weeks; format: organism-based; parameters: dose 25 mg/kg, route intravenous; settings: in vivo
NCI-H146 [9] = test: Induction of cell death in human NCI-H146 cells at 10 nM after 24 hrs by trypan blue assay; format: functional, cell-based; procedure, shortened: as §2
NCI-H146 [10] = test: Induction of apoptosis in human NCI-H146 cells assessed as caspase3 activation at 10 nM after 24 hrs by Western blot analysis; format: functional, cell-based; procedure, shortened: as §3
NCI-H146 [11] = test: Induction of apoptosis in human NCI-H146 cells assessed as PARP cleavage at 10 nM after 24 hrs by Western blot analysis; format: functional, cell-based; procedure, shortened: as §3
NCI-H146 [12] = test: Induction of apoptosis in human NCI-H146 cells assessed as increase in cytochrome c release after 2 hrs; format: functional, cell-based
NCI-H146 [13] = test: Induction of apoptosis in human NCI-H146 cells assessed as PARP cleavage after 2 hrs by Western blot analysis; format: functional, cell-based
NCI-H146 [14] = test: Induction of apoptosis in human NCI-H146 cells assessed as increase in cytochrome c release at 30 nM after 2 hrs; format: functional, cell-based
NCI-H146 [15] = test: Induction of apoptosis in human NCI-H146 cells xenografted in SCID mouse assessed as PARP cleavage at 25 mg/kg, iv at 3 hrs by Western blot analysis; format: functional, organism-based; parameters: dose 25 mg/kg
Procedure, shortened: (§4)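 SCID mice bearing subcutaneous H146 tumors (about 100 mm3) received a single i.v. dose of 25 mg/kg or vehicle. Tumors were collected at 3, 6 and 24 h. Western blot of tumor tissue assessed PARP and caspase-3 and their cleaved forms, with GAPDH as loading control.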

NCI-H146 [16] = test: Induction of apoptosis in human NCI-H146 cells xenografted in SCID mouse assessed as caspase3 activation at 25 mg/kg, iv at 3 hrs by Western blot analysis; format: functional, organism-based; parameters: dose 25 mg/kg; procedure, shortened: as §4
NCI-H146 [17] = test: Induction of apoptosis in human NCI-H146 cells xenografted in SCID mouse assessed as PARP cleavage at 25 mg/kg, iv up to 24 hrs by Western blot analysis; format: functional, organism-based; parameters: dose 25 mg/kg; procedure, shortened: as §4
NCI-H146 [18] = test: Induction of apoptosis in human NCI-H146 cells xenografted in SCID mouse assessed as caspase3 activation at 25 mg/kg, iv up to 24 hrs by Western blot analysis; format: functional, organism-based; parameters: dose 25 mg/kg; procedure, shortened: as §4
NCI-H146 [19] = test: Antitumor activity against human NCI-H146 cells xenografted in SCID mouse assessed as tumor growth inhibition at 25 mg/kg, iv administered 5 days a week for 2 weeks relative to vehicle-treated control; format: functional, organism-based; parameters: dose 25 mg/kg
Procedure, shortened: (§5)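 SCID mice received 5 × 10^6 H146 cells with matrigel, injected subcutaneously on the dorsal side, one tumor per mouse. At 40–110 mm3 (mean 70 mm3), mice were randomized, 8 per group. Dosing was 25 mg/kg i.v. daily, 5 days/week for 2 weeks, versus vehicle. Tumor size and body weight were measured 3×/week during treatment and 2×/week afterwards.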

NCI-H146 [20] = test: Antitumor activity against human NCI-H146 cells xenografted in SCID mouse assessed as tumor regression at 25 mg/kg, iv administered 5 days a week for 2 weeks relative to vehicle-treated control; format: functional, organism-based; parameters: dose 25 mg/kg; procedure, shortened: as §5
[21] = Antitumor activity against human NCI-H146 cells xenografted in SCID mouse assessed as tumor size at 25 mg/kg, iv administered 5 days a week for 2 weeks measured on day 92 ( Rvb = 800 mm3); format: functional; procedure, shortened: as §5
Mus musculus [22] = test: Toxicity in SCID mouse xenografted with human NCI-H146 cells assessed as weight loss at 25 mg/kg, iv administered 5 days a week for 2 weeks; format: organism-based; parameters: dose 25 mg/kg, route intravenous; settings: in vivo; procedure, shortened: as §5

| Structure (SMILES) | Ki (Bcl-2-like protein 1) [nM] | IC50 [1] [nM] | IC50 (NCI-H1417) [nM] | IC50 (NCI-H1963) [nM] | IC50 [2] [nM] | IC50 (Bcl-2-like protein 1) [nM] | Ki [2] [nM] | IC50 [3] [nM] | Activity (NCI-H146 [4]) | Activity (NCI-H146 [5]) | Activity (NCI-H146 [6]) | further results |
| --- | --- | --- | --- | --- | --- | --- | --- | --- | --- | --- | --- | --- |
| CSCC[C@H](NC(=O)[C@H](CCCN=C(N)N)NC(=O)[C@H](CCCN=C(N)N)NC(=O)[C@H](CC(C)C)NC(=O)[C@H](CCC(=O)O)NC(=O)[C@H](CCCN=C(N)N)NC(=O)CNC(=O)[C@H](Cc1ccc(O)cc1)NC(=O)[C@H](CCCN=C(N)N)NC(=O)[C@H](CCC(N)=O)NC(=O)[C@H](C)NC(=O)[C@H](C)NC(=O)[C@@H](N)Cc1c[nH]c2ccccc12)C(=O)N[C@@H](CO)C(=O)N[C@@H](CC(=O)O)C(=O)N[C@@H](CCC(=O)O)C(=O)N[C@@H](Cc1ccccc1)C(=O)N[C@H](C(=O)N[C@@H](CC(=O)O)C(=O)N[C@@H](CO)C(=O)N[C@@H](Cc1ccccc1)C(=O)N[C@@H](CCCCN)C(=O)O)C(C)C (H-WAAQRYGRELRRMSDEFVDSFK-OH) | < 1 | 32000 |  |  |  | 5 |  |  |  |  |  |  |
| Cc1c(C(=O)O)c(-c2cccc(N3CCN(c4ccc(NS(=O)(=O)c5ccc(N[C@H](CCN(C)C)CSc6ccccc6)c([N+](=O)[O-])c5)cc4)CC3)c2)c(-c2ccc(Cl)cc2)n1C | < 1 | > 2000 |  |  | 1.3 |  | < 0.6 |  | Dose-dependent effect | Dose-dependent effect | Dose-dependent effect |  |
| CCn1c(C)c(C(=O)O)c(-c2cccc(N3CCN(c4ccc(NS(=O)(=O)c5ccc(N[C@H](CCN(C)C)CSc6ccccc6)c([N+](=O)[O-])c5)cc4)CC3)c2)c1-c1ccc(Cl)cc1 | < 1 | > 2000 | 17.7 | 4.5 | 2 | 6.6 | < 0.6 | 8.1 | Dose-dependent effect | Dose-dependent effect | Dose-dependent effect | Activity (NCI-H146 [7]): Active; Activity (Mus musculus [8]): Non-toxic; Activity (NCI-H146 [15]): Active; Activity (NCI-H146 [16]): Active; Activity (NCI-H146 [17]): Active; Activity (NCI-H146 [18]): Active; TGI (NCI-H146 [19]): Active; Activity (NCI-H146 [20]): Active; Activity [21]: 200 mm3; Activity (Mus musculus [22]): < 10%; Activity (NCI-H146 [9]): Active; Activity (NCI-H146 [12]): Dose-dependent effect; Activity (NCI-H146 [13]): Dose-dependent effect; Activity (NCI-H146 [14]): Active |
| CC(C)C[C@H](NC(=O)[C@H](CCCCN)NC(=O)[C@H](CC(=O)O)NC(=O)CNC(=O)[C@H](Cc1ccccc1)NC(=O)[C@H](CCCNC(=N)N)NC(=O)[C@H](CCCNC(=N)N)NC(=O)[C@H](CC(C)C)NC(=O)[C@H](CCC(N)=O)NC(=O)[C@@H](NC(=O)[C@H](C)NC(=O)[C@H](CS)NC(=O)[C@H](CCC(=O)O)NC(=O)[C@@H](NC(=O)[C@H](CCC(=O)O)NC(=O)[C@H](CC(C)C)NC(=O)[C@@H](N)CCC(=O)O)C(C)C)[C@@H](C)O)C(=O)N[C@@H](CC(N)=O)C(=O)N[C@@H](Cc1ccccc1)C(=O)N[C@@H](CCCNC(=N)N)C(=O)N[C@@H](CCC(N)=O)C(=O)N[C@@H](CCCCN)C(=O)O (H-ELEVECATQLRRFGDKLNFRQK-OH) | 3400 | 37 |  |  |  | 11000 |  |  |  |  |  |  |

Continued, in another order:

| Ki (Bcl-2-like protein 1) [nM] | IC50 [1] [nM] | IC50 (NCI-H1417) [nM] | IC50 (NCI-H1963) [nM] | IC50 [2] [nM] | Structure (SMILES) | IC50 (Bcl-2-like protein 1) [nM] | Ki [2] [nM] | IC50 [3] [nM] | Activity (NCI-H146 [4]) | Activity (NCI-H146 [5]) | Activity (NCI-H146 [6]) | further results |
| --- | --- | --- | --- | --- | --- | --- | --- | --- | --- | --- | --- | --- |
|  | > 100000 | > 10000 | > 10000 |  | Cc1c(C(=O)NCCCN2CCN(C)CC2)c(-c2cccc(N3CCN(c4ccc(C(=O)NS(=O)(=O)c5ccc(N[C@H](CCN(C)C)CSc6ccccc6)c([N+](=O)[O-])c5)cc4)CC3)c2)c(-c2ccc(Cl)cc2)n1C |  | 7 | > 10000 |  |  |  |  |
| < 1 | > 2000 |  |  |  | Cc1c(C(=O)O)c(-c2cccc(N3CCN(c4ccc(NS(=O)(=O)c5ccc(N[C@H](CCN(C)C)CSc6ccccc6)c([N+](=O)[O-])c5)cc4)CC3)c2)c(-c2ccc(Cl)cc2)n1C(C)C | 4.8 |  |  | Dose-dependent effect | Dose-dependent effect | Dose-dependent effect | Activity (NCI-H146 [7]): Active; Activity (Mus musculus [8]): Toxic; Activity (NCI-H146 [9]): Active; Activity (NCI-H146 [10]): Active; Activity (NCI-H146 [11]): Active; Activity (NCI-H146 [12]): Dose-dependent effect; Activity (NCI-H146 [13]): Dose-dependent effect; Activity (NCI-H146 [14]): Active |
| < 1 |  | 109 | 30 | 5 | CNC(=O)c1c(-c2cccc(N3CCN(c4ccc(NS(=O)(=O)c5ccc(N[C@H](CCN(C)C)CSc6ccccc6)c([N+](=O)[O-])c5)cc4)CC3)c2)c(-c2ccc(Cl)cc2)n(C)c1C |  | 1.1 | 36 |  |  |  |  |
